Positions count from the first letter of the chain named. Names may count otherwise.
Legend:
4EHP S99N used for ITC = target: T1, 4EHP S99N used for ITC (human, UniProt O60573 1-245, S99N); experiment: ITC
T1 sequence: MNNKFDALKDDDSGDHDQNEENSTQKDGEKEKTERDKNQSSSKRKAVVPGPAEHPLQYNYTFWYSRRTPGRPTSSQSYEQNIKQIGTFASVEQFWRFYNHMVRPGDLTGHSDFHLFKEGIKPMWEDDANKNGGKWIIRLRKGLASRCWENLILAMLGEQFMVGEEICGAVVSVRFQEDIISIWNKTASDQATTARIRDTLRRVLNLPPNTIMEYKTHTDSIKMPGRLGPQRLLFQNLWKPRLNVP

[1] = target: T2, 4EHP used for ITC, wild type (human, UniProt O60573 1-245); experiment: ITC
T2 sequence: T1 sequence with N99S

[2] = target: T3, 4EHP-His6 (residues A52–F234), RE-LL mutant, of the competition assays (human, UniProt O60573 52-234, R103L | E149L); experiment: pull-down
T3 sequence: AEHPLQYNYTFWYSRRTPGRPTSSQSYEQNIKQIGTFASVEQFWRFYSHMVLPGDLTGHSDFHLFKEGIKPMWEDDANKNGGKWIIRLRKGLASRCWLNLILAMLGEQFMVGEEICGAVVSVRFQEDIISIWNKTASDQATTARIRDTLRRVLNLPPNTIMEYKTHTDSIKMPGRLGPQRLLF

4EHP = experiment: Pull-down / coimmunoprecipitation with 4EHP in HEK293T cell lysates; assay type: binding, human; details: Western blot; for interaction with 4EHP in cells, overexpressed binding partner: HEK293T cells, GFP-tagged protein and V5-SBP-4EHP
How it was run: (§1)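 Streptavidin-bead pull-down from RNase A-treated HEK293T lysates of cells expressing V5-SBP-tagged 4EHP or eIF4E (wild type or mutants). Co-bound endogenous GYF2, 4E-T and 4E-BP1 were probed; for 4EHP, co-expressed GFP-4E-BP1 was also probed, with V5-SBP-MBP as negative control. Inputs and bound fractions were analysed by Western blot with anti-V5, anti-GFP, anti-GYF2 and other antibodies, using ECL detection.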

eIF4E = experiment: Pull-down / coimmunoprecipitation with eIF4E in HEK293T cell lysates; assay type: binding, human; details: streptavidin pull-down, Western blot
How it was run: as §1

endogenous GYF2 = experiment: Pull-down of GYF2 by tagged 4EHP in HEK293T cells; assay type: binding, human; details: Western blot
How it was run: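 Streptavidin pull-downs used HEK293T lysates containing RNase A and expressed V5-SBP-4EHP, wild type or mutants. V5-SBP-MBP was the negative control. Inputs (1–1.5%) and bound fractions (up to 30% for GYF2) were analysed by Western blot with anti-V5 and anti-GYF2 antibodies, using ECL detection.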

TRIIYDRKFLMECRNSPVTKTPPRDLPTIPGVTS [4E-BP1 peptide, ITC] showed a Kd (4EHP S99N used for ITC) of 4 nM and a Kd [1] of 55 nM.

TRIIYDRKFLMECRNSPVTKTPPRDLPTIPGVTS (domain or fragment) [4E-BP1 peptide (residues T50–S83) with C-terminal GB1 tag, of the competition assays]: binds [2].

Molecule KYKLADYRYGREEMLALFLKDNKIPSDLLDKEFLPILQ [GYF2 C+L+NC peptide, ITC] has a Kd [1] of 14 nM.

B1: GYF1 A2+3*: GYF1 E86A, N95F; auxiliary site 2 mutant (listed as A2*) (protein, UniProt O75420 1-1035, looked up, variant E86A N95F)
GRB10-interacting GYF protein …: MAAETLNFGPEWLRALSGGGSVASPPPSPAMPKYKLADYRYGREEMLALYVKENKVPEELQDKEFAAVLQDEPLQPLALEPLTEEAQRNFSLSVFSVAVLRLMGKGAGPPLAGTSRGRGSTRSRGRGRGDSCFYQRSIEEGDGAFGRSPREIQRSQSWDDRGERRFEKSARRDGARCGFEEGGAGPRKEHARSDSENWRSLREEQEEEEEGSWRLGAGPRRDGDRWRSASPDGGPRSAGWREHGERRRKFEFDLRGDRGGCGEEEGRGGGGSSHLRRCRAPEGFEEDKDGLPEWCLDDEDEEMGTFDASGAFLPLKKGPKEPIPEEQELDFQGLEEEEEPSEGLEEEGPEAGGKELTPLPPQEEKSSSPSPLPTLGPLWGTNGDGDETAEKEPPAAEDDIRGIQLSPGVGSSAGPPGDLEDDEGLKHLQQEAEKLVASLQDSSLEEEQFTAAMQTQGLRHSAAATALPLSHGAARKWFYKDPQGEIQGPFTTQEMAEWFQAGYFSMSLLVKRGCDEGFQPLGEVIKMWGRVPFAPGPSPPPLLGNMDQERLKKQQELAAAALYQQLQHQQFLQLVSSRQLPQCALREKAALGDLTPPPPPPPQQQQQQLTAFLQQLQALKPPRGGDQNLLPTMSRSLSVPDSGRLWDVHTSASSQSGGEASLWDIPINSSTQGPILEQLQLQHKFQERREVELRAKREEEERKRREEKRRQQQQEEQKRRQEEEELFRRKHVRQQELLLKLLQQQQAVPVPPAPSSPPPLWAGLAKQGLSMKTLLELQLEGERQLHKQPPPREPARAQAPNHRVQLGGLGTAPLNQWVSEAGPLWGGPDKSGGGSSGLGLWEDTPKSGGSLVRGLGLKNSRSSPSLSDSYSHLSGRPIRKKTEEEEKLLKLLQGIPRPQDGFTQWCEQMLHTLSATGSLDVPMAVAILKEVESPYDVHDYIRSCLGDTLEAKEFAKQFLERRAKQKASQQRQQQQEAWLSSASLQTAFQANHSTKLGPGEGSKAKRRALMLHSDPSILGYSLHGSSGEIESVDDY
In the case of B1, the “interaction with 4EHP in cells, overexpressed binding partner” value (4EHP) is reported as “did not affect binding to overexpressed 4EHP in human cells”.

B2: 4E-T: Hs 4E-T Q9NRA8, full-length (1–985) (protein)
chain: MDRRSMGETESGDAFLDLKKPPASKCPHRYTKEELLDIKELPHSKQRPSCLSEKYDSDGVWDPEKWHASLYPASGRSSPVESLKKELDTDRPSLVRRIVDPRERVKEDDLDVVLSPQRRSFGGGCHVTAAVSSRRSGSPLEKDSDGLRLLGGRRIGSGRIISARTFEKDHRLSDKDLRDLRDRDRERDFKDKRFRREFGDSKRVFGERRRNDSYTEEEPEWFSAGPTSQSETIELTGFDDKILEEDHKGRKRTRRRTASVKEGIVECNGGVAEEDEVEVILAQEPAADQEVPRDAVLPEQSPGDFDFNEFFNLDKVPCLASMIEDVLGEGSVSASRFSRWFSNPSRSGSRSSSLGSTPHEELERLAGLEQAILSPGQNSGNYFAPIPLEDHAENKVDILEMLQKAKVDLKPLLSSLSANKEKLKESSHSGVVLSVEEVEAGLKGLKVDQQVKNSTPFMAEHLEETLSAVTNNRQLKKDGDMTAFNKLVSTMKASGTLPSQPKVSRNLESHLMSPAEIPGQPVPKNILQELLGQPVQRPASSNLLSGLMGSLEPTTSLLGQRAPSPPLSQVFQTRAASADYLRPRIPSPIGFTPGPQQLLGDPFQGMRKPMSPITAQMSQLELQQAALEGLALPHDLAVQAANFYQPGFGKPQVDRTRDGFRNRQQRVTKSPAPVHRGNSSSPAPAASITSMLSPSFTPTSVIRKMYESKEKSKEEPASGKAALGDSKEDTQKASEENLLSSSSVPSADRDSSPTTNSKLSALQRSSCSTPLSQANRYTKEQDYRPKATGRKTPTLASPVPTTPFLRPVHQVPLVPHVPMVRPAHQLHPGLVQRMLAQGVHPQHLPSLLQTGVLPPGMDLSHLQGISGPILGQPFYPLPAASHPLLNPRPGTPLHLAMVQQQLQRSVLHPPGSGSHAAAVSVQTTPQNVPSRSGLPHMHSQLEHRPSQRSSSPVGLAKWFGSDVLQQPLPSMPAKVISVDELEYRQ
In the case of B2, the “interaction with eIF4E in cell lysates” value (eIF4E) is reported as “interacted with both eIF4E and 4EHP” and the “interaction with 4EHP in cell lysates, endogenous binding partner” value (4EHP; HEK293T cell lysates, streptavidin pull-down) is reported as “interacted with both eIF4E and 4EHP”.

B3: 4EHP S99N: 4EHP S99N; dorsal surface mutant (protein, UniProt O60573 1-245, looked up, variant S99N)
Eukaryotic translation …: T1 sequence
B3 was tested, and the “binding to endogenous GYF2” value (endogenous GYF2) was “Binding of GYF2 was not affected by the S99N mutation”.

B4: 4EHP cap: 4EHP W124A; cap-binding pocket mutant (protein, UniProt O60573 1-245, looked up, variant W124A)
Eukaryotic translation …: T1 sequence with N99S, W124A
With B4 the “binding to endogenous GYF2” value (endogenous GYF2) was “still binds to GYF1/2”.

B5: GYF2 A1*: GYF2 P78D, L79A; auxiliary site 1 mutant (protein, UniProt Q6Y7W6 2-1299, looked up, variant P78D L79A)
GRB10-interacting GYF protein …: AAETQTLNFGPEWLRALSSGGSITSPPLSPALPKYKLADYRYGREEMLALFLKDNKIPSDLLDKEFLPILQEEPLPDAALVPFTEEEQRNFSMSVNSAAVLRLTGRGGGGTVVGAPRGRSSSRGRGRGRGECGFYQRSFDEVEGVFGRGGGREMHRSQSWEERGDRRFEKPGRKDVGRPNFEEGGPTSVGRKHEFIRSESENWRIFREEQNGEDEDGGWRLAGSRRDGERWRPHSPDGPRSAGWREHMERRRRFEFDFRDRDDERGYRRVRSGSGSIDDDRDSLPEWCLEDAEEEMGTFDSSGAFLSLKKVQKEPIPEEQEMDFRPVDEGEECSDSEGSHNEEAKEPDKTNKKEGEKTDRVGVEASEETPQTSSSSARPGTPSDHQSQEASQFERKDEPKTEQTEKAEEETRMENSLPAKVPSRGDEMVADVQQPLSQIPSDTASPLLILPPPVPNPSPTLRPVETPVVGAPGMGSVSTEPDDEEGLKHLEQQAEKMVAYLQDSALDDERLASKLQEHRAKGVSIPLMHEAMQKWYYKDPQGEIQGPFNNQEMAEWFQAGYFTMSLLVKRACDESFQPLGDIMKMWGRVPFSPGPAPPPHMGELDQERLTRQQELTALYQMQHLQYQQFLIQQQYAQVLAQQQKAALSSQQQQQLALLLQQFQTLKMRISDQNIIPSVTRSVSVPDTGSIWELQPTASQPTVWEGGSVWDLPLDTTTPGPALEQLQQLEKAKAAKLEQERREAEMRAKREEEERKRQEELRRQQEEILRRQQEEERKRREEEELARRKQEEALRRQREQEIALRRQREEEERQQQEEALRRLEERRREEEERRKQEELLRKQEEEAAKWAREEEEAQRRLEENRLRMEEEAARLRHEEEERKRKELEVQRQKELMRQRQQQQEALRRLQQQQQQQQLAQMKLPSSSTWGQQSNTTACQSQATLSLAEIQKLEEERERQLREEQRRQQRELMKALQQQQQQQQQKLSGWGNVSKPSGTTKSLLEIQQEEARQMQKQQQQQQQHQQPNRARNNTHSNLHTSIGNSVWGSINTGPPNQWASDLVSSIWSNADTKNSNMGFWDDAVKEVGPRNSTNKNKNNASLSKSVGVSNRQNKKVEEEEKLLKLFQGVNKAQDGFTQWCEQMLHALNTANNLDVPTFVSFLKEVESPYEVHDYIRAYLGDTSEAKEFAKQFLERRAKQKANQQRQQQQLPQQQQQQPPQQPPQQPQQQDSVWGMNHSTLHSVFQTNQSNNQQSNFEAVQSGKKKKKQKMVRADPSLLGFSVNASSERLNMGEIETLDDY
B5 was tested, and the “interaction with 4EHP in cells, overexpressed binding partner” value (4EHP) was “did not affect binding to overexpressed 4EHP in human cells”.

Source: paper PMC5538437 (Genes & Development, 2017)
